Experiment [1] in a line: Binding affinity to human FRalpha/RFC/PCFT expressed in KB cells assessed as antiproliferative activity measured as reduction in cell growth after 96 hrs by Cell-Titer Blue assay. The class given is cell-based. The procedure, abridged: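 RT16 cells were precultured 72 h in folate-free RPMI with 10% dFBS; KB cells were maintained in folate-free RPMI with 10% FBS. Drug at 0–1000 nM for 96 h at 37 °C, 5% CO2, with 2 nM leucovorin. Parallel wells had 200 nM folic acid to block FR uptake. CellTiter-Blue fluorescence (ex 560/em 590 nm). IC50 from dose–response, mean ± SE of 3–10 experiments.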

The nature of experiment [2]: Antiproliferative activity in Chinese hamster R2 cells deficient in RFC, PCFT, and FRalpha assessed as reduction in cell growth after 96 hrs by Cell-Titer Blue assay. The format is cell-based. Conditions: Cricetulus griseus, R2, 96 h. The procedure, abridged:
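CHO sublines were transfected lines kept with 1 mg/ml G418 (R2 is the transporter-null parent). Cells were exposed to 0–1000 nM drug for 96 h at 37 °C, 5% CO2, in folate-free RPMI with 10% dFBS and 25 nM leucovorin. CellTiter-Blue fluorescence read at ex 560/em 590 nm. IC50 is 50% loss of growth from dose–response curves, mean ± SE of 3–10 experiments.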

Experiment [3] concerns KB. In words: Antiproliferative activity against human KB cells at 0.1 to 10000 nM after 96 hrs in presence of 10 uM thymidine by Cell-Titer blue assay. The format is functional, cell-based. The procedure, abridged:
(§1)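 KB cells grown in folate-, nucleoside- and glycine-free RPMI 1640 with 10% dialyzed FBS, L-glutamine, antibiotics and 2 nM leucovorin across a drug concentration range. Protectants: thymidine 10 μM, glycine 130 μM, adenosine 60 μM or AICA 320 μM. Parallel incubations had no additions. Viable cells read by CellTiter-Blue fluorescence. At least triplicate experiments.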

For experiment [4], the system named is KB. In words: Antiproliferative activity against human KB cells up to 1 uM after 96 hrs in presence of 320 uM AICA by Cell-Titer blue assay. The class given is functional, cell-based. Put shortly: as §1
Experiment [5] concerns KB. In words: Antiproliferative activity against human KB cells at 0.1 to 10000 nM after 96 hrs in presence of 130 uM glycine by Cell-Titer blue assay. The format is functional, cell-based. The procedure, abridged: as §1
Experiment [6] relates to KB. In words: Antiproliferative activity against human KB cells at 0.1 to 10000 nM after 96 hrs in presence of 60 uM adenosine by Cell-Titer blue assay. The format is functional, cell-based. Put shortly: as §1
Experiment [7] concerns the target T1, Trifunctional purine biosynthetic protein adenosine-3 (Homo sapiens) (UniProt P22102).
T1 sequence (whole entry): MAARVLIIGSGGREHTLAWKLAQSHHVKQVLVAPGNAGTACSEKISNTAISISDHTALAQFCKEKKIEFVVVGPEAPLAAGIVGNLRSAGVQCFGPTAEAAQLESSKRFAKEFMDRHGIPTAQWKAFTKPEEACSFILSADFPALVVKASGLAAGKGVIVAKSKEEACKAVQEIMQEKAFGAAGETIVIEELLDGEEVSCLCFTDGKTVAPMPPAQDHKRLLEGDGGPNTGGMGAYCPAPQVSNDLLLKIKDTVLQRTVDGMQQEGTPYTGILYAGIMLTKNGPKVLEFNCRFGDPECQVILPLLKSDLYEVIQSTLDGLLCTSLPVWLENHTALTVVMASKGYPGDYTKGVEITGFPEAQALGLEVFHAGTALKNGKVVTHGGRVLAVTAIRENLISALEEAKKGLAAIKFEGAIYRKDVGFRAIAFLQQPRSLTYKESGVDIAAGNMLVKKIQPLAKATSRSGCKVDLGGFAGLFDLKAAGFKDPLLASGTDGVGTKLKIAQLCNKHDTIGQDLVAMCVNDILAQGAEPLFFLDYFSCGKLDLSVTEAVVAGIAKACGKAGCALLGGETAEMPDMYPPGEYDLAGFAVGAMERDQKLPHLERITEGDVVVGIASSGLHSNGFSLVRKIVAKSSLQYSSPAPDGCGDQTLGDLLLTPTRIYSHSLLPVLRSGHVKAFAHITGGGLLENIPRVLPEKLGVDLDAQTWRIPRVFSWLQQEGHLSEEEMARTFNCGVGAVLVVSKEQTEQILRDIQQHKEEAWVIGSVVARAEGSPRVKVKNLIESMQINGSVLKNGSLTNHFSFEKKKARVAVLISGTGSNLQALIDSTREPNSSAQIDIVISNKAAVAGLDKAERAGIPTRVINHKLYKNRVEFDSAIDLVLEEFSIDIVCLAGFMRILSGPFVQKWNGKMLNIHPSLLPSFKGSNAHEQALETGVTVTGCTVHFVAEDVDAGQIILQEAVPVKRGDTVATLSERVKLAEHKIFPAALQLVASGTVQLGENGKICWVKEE
In words: Inhibition of GAFTase in human KB cells assessed as inhibition of [14C(U)glycine incorporation into [14C]formyl GAR preincubated for 30 mins followed by [14C](U)glycine addition and measured after 16 hrs. The format is cell-based. Put shortly: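 KB cells adhered 24 h, then were washed and given drug (concentration range; DMSO controls) for 1 h in folate- and glutamine-depleted medium with 2 nM leucovorin. Azaserine 4 µM final was added for 30 min, then L-glutamine 2 mM and [14C(U)]glycine (0.1 mCi/L) for 16 h. TCA extracts yielded pmol [14C]formyl GAR/mg protein. IC50 relative to untreated controls, triplicates.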

The source made the active and inactive calls. The rule behind the calls is not given here.

One may read the IC50 as the point on the concentration scale where inhibition reaches its midpoint.

Take `CN(Cc1cc2c(=O)[nH]c(N)nc2[nH]1)C(=O)c1cc(C(=O)N[C@@H](CCC(=O)O)C(=O)O)cs1`: the figures for the IC50 in experiment [1] and in experiment [2] were 69.8 nM and over 1000 nM, respectively.

Take `Nc1nc2[nH]c(CCCc3ccc(C(=O)N[C@@H](CCC(=O)O)C(=O)O)s3)cc2c(=O)[nH]1`: the outcome in the experiment on KB [3] and with KB [5] was Active. Also, the result in the experiment on KB [4] and with KB [6] was inactive.

In the case of `CN(Cc1cc2c(=O)[nH]c(N)nc2[nH]1)C(=O)c1csc(C(=O)N[C@@H](CCC(=O)O)C(=O)O)c1`, the IC50 in experiment [1] and in experiment [2] was over 1000 nM in each case.

For the compound `CN(Cc1cc2c(=O)[nH]c(N)nc2[nH]1)C(=O)c1ccc(C(=O)N[C@@H](CCC(=O)O)C(=O)O)s1`, in experiment [7], the inhibition entry was “Active”. Also, the IC50 is 4.23 nM in experiment [1] and over 1000 nM in experiment [2]. In addition, the result in the experiment with KB [3] and in the experiment on KB [5] was Active. Besides, the result with KB [6] was inactive.

As to `Nc1nc2[nH]c(CCCc3ccc(C(=O)N[C@@H](CCC(=O)O)C(=O)O)cc3)cc2c(=O)[nH]1`, the result with KB [3] and in the experiment on KB [5] was Active. Also, the outcome in the experiment on KB [4] and in the experiment with KB [6] was inactive.

Turning to `CN(Cc1cc2c(=O)[nH]c(N)nc2[nH]1)C(=O)c1cccc(C(=O)N[C@@H](CCC(=O)O)C(=O)O)c1`, the results for the concentration for half-maximal inhibition (IC50) in experiment [1] and in experiment [2] were 6.36 nM and over 1000 nM, respectively.

Regarding `CN(Cc1cc2c(=O)[nH]c(N)nc2[nH]1)C(=O)c1ccc(C(=O)N[C@@H](CCC(=O)O)C(=O)O)cc1`, in experiment [7], the inhibition entry is “Active”. The IC50 in experiment [1] is 1.4 nM; in experiment [2], over 1000 nM. Further, the outcome in the experiment with KB [3] and with KB [5] was Active. Further, in the experiment with KB [6], the result was inactive.

As for `CN(Cc1cc2c(=O)[nH]c(N)nc2[nH]1)S(=O)(=O)c1ccc(C(=O)N[C@@H](CCC(=O)O)C(=O)O)cc1`, the IC50 in experiment [1] is 669 nM; in experiment [2], over 1000 nM.
